From ChEMBL document CHEMBL2157965, “Structure-based design of potent Bcl-2/Bcl-xL inhibitors with strong in vivo antitumor activity” (J Med Chem, 2012)
The source made the active and inactive calls. No cut-off for these calls is given here. Peptide text beside a SMILES is read from it.

Columns and labels:
[1] = Inhibition of human N-terminal His6-tagged Bcl2 isoform 2 expressed in Escherichia coli BL21(DE3) assessed as inhibition of Fluorescein-labeled BIM binding after 1 to 2 hrs by fluorescence polarization assay
[2] = system: NCI-H1417; test: Antiproliferative activity against human NCI-H1417 cells after 4 days by WST8 assay; type: functional, cell-based; conditions: NCI-H1417, 96 h
Procedure, shortened: (§1)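 Growth inhibition was measured as described previously. IC50 values come from growth curves.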

[3] = biological target: Bcl-2-like protein 1 (Homo sapiens, UniProt Q07817); test: Inhibition of human N-terminal His8-tagged Bcl-XL expressed in Escherichia coli BL21(DE3) assessed as inhibition of Fluorescein-labeled BAK binding after 1 to 2 hrs by fluorescence polarization assay
[4] = system: NCI-H1963; test: Antiproliferative activity against human NCI-H1963 cells after 4 days by WST8 assay; type: functional, cell-based; conditions: NCI-H1963, 96 h; procedure, shortened: as §1
[5] = Antiproliferative activity against human NCI-H146 cells after 4 days by WST8 assay; type: functional, cell-based; conditions: NCI-H146, 96 h; procedure, shortened: as §1
[6] = biological target: Induced myeloid leukemia cell differentiation protein Mcl-1 (Homo sapiens, UniProt Q07820); test: Inhibition of human N-terminal His8-tagged Mcl1 expressed in Escherichia coli BL21(DE3) assessed as inhibition of Fluorescein-labeled BID binding after 1 to 2 hrs by fluorescence polarization assay
[7] = system: Mus musculus; test: Toxicity in SCID mouse assessed as weight loss at 25 mg/kg, iv administered 5 days a week for 2 weeks; type: organism-based; design: dose 25 mg/kg, route intravenous; conditions: in vivo
[8] = system: NCI-H146; test: Induction of apoptosis in human NCI-H146 cells assessed as PARP cleavage at 10 nM after 24 hrs by Western blot analysis; type: functional, cell-based
Procedure, shortened: (§2)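 H146 cells were treated for 24 h at a range of concentrations. Lysates were probed by Western blot with rabbit antibodies to PARP and caspase-3, detecting the cleaved forms. GAPDH served as loading control.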

[9] = system: NCI-H146; test: Induction of apoptosis in human NCI-H146 cells assessed as PARP cleavage at 30 nM after 2 hrs by Western blot analysis; type: functional, cell-based
[10] = system: NCI-H146; test: Induction of apoptosis in human NCI-H146 cells assessed as PARP cleavage after 2 hrs by Western blot analysis; type: functional, cell-based
[11] = system: NCI-H146; test: Induction of apoptosis in human NCI-H146 cells assessed as caspase3 activation at 10 nM after 24 hrs by Western blot analysis; type: functional, cell-based; procedure, shortened: as §2
[12] = system: NCI-H146; test: Induction of apoptosis in human NCI-H146 cells assessed as caspase3 activation after 24 hrs by Western blot analysis; type: functional, cell-based; procedure, shortened: as §2
[13] = system: NCI-H146; test: Induction of apoptosis in human NCI-H146 cells assessed as increase in cytochrome c release at 30 nM after 2 hrs; type: functional, cell-based
[14] = system: NCI-H146; test: Induction of apoptosis in human NCI-H146 cells assessed as PARP cleavage after 24 hrs by Western blot analysis; type: functional, cell-based; procedure, shortened: as §2
[15] = system: NCI-H146; test: Induction of cell death in human NCI-H146 cells at 10 nM after 24 hrs by trypan blue assay; type: functional, cell-based
Procedure, shortened: (§3)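 H146 cells were treated for 24 h across a range of concentrations. Cell death was scored by trypan blue assay.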

[16] = system: NCI-H146; test: Induction of apoptosis in human NCI-H146 cells assessed as increase in cytochrome c release after 2 hrs; type: functional, cell-based
[17] = system: NCI-H146; test: Induction of cell death in human NCI-H146 cells after 24 hrs by trypan blue assay; type: functional, cell-based; procedure, shortened: as §3
[18] = system: NCI-H146; test: Induction of apoptosis in human NCI-H146 cells xenografted in SCID mouse assessed as caspase3 activation at 25 mg/kg, iv up to 24 hrs by Western blot analysis; type: functional, organism-based; design: dose 25 mg/kg
Procedure, shortened: (§4)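 SCID mice bearing subcutaneous H146 tumors (about 100 mm3) received a single i.v. dose of 25 mg/kg or vehicle. Tumors were collected at 3, 6 and 24 h. Western blot of tumor tissue assessed PARP and caspase-3 and their cleaved forms, with GAPDH as loading control.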

[19] = system: NCI-H146; test: Antitumor activity against human NCI-H146 cells xenografted in SCID mouse assessed as tumor growth inhibition at 25 mg/kg, iv administered 5 days a week for 2 weeks relative to vehicle-treated control; type: functional, organism-based; design: dose 25 mg/kg
Procedure, shortened: (§5)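 SCID mice received 5 × 10^6 H146 cells with matrigel, injected subcutaneously on the dorsal side, one tumor per mouse. At 40–110 mm3 (mean 70 mm3), mice were randomized, 8 per group. Dosing was 25 mg/kg i.v. daily, 5 days/week for 2 weeks, versus vehicle. Tumor size and body weight were measured 3×/week during treatment and 2×/week afterwards.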

[20] = system: NCI-H146; test: Induction of apoptosis in human NCI-H146 cells xenografted in SCID mouse assessed as PARP cleavage at 25 mg/kg, iv up to 24 hrs by Western blot analysis; type: functional, organism-based; design: dose 25 mg/kg; procedure, shortened: as §4
[21] = system: NCI-H146; test: Induction of apoptosis in human NCI-H146 cells xenografted in SCID mouse assessed as caspase3 activation at 25 mg/kg, iv at 3 hrs by Western blot analysis; type: functional, organism-based; design: dose 25 mg/kg; procedure, shortened: as §4
[22] = system: NCI-H146; test: Antitumor activity against human NCI-H146 cells xenografted in SCID mouse assessed as tumor regression at 25 mg/kg, iv administered 5 days a week for 2 weeks relative to vehicle-treated control; type: functional, organism-based; design: dose 25 mg/kg; procedure, shortened: as §5
[23] = system: NCI-H146; test: Induction of apoptosis in human NCI-H146 cells xenografted in SCID mouse assessed as PARP cleavage at 25 mg/kg, iv at 3 hrs by Western blot analysis; type: functional, organism-based; design: dose 25 mg/kg; procedure, shortened: as §4
[24] = Antitumor activity against human NCI-H146 cells xenografted in SCID mouse assessed as tumor size at 25 mg/kg, iv administered 5 days a week for 2 weeks measured on day 92 ( Rvb = 800 mm3); type: functional; procedure, shortened: as §5
[25] = system: Mus musculus; test: Toxicity in SCID mouse xenografted with human NCI-H146 cells assessed as weight loss at 25 mg/kg, iv administered 5 days a week for 2 weeks; type: organism-based; design: dose 25 mg/kg, route intravenous; conditions: in vivo; procedure, shortened: as §5

Induced myeloid leukemia cell differentiation protein Mcl-1, sequence (Q07820 whole entry): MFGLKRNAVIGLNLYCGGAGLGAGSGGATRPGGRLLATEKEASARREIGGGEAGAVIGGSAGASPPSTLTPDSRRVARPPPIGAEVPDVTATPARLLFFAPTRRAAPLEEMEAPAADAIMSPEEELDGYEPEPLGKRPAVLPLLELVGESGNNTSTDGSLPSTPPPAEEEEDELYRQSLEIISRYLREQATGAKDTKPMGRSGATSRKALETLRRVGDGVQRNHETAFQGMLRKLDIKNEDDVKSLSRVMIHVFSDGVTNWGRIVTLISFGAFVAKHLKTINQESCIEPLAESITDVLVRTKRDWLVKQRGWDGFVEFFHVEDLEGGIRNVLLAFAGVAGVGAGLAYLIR
Bcl-2-like protein 1, sequence (Q07817 whole entry): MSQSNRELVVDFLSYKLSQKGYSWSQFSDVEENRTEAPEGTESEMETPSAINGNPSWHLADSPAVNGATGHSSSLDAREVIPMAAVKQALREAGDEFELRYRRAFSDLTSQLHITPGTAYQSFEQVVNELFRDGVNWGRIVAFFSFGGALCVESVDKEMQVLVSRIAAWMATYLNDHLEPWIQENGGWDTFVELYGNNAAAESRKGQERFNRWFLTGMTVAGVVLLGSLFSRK

CNC(=O)c1c(-c2cccc(N3CCN(c4ccc(NS(=O)(=O)c5ccc(N[C@H](CCN(C)C)CSc6ccccc6)c([N+](=O)[O-])c5)cc4)CC3)c2)c(-c2ccc(Cl)cc2)n(C)c1C
IC50 [1]: 5 nM
Ki [1]: 1.1 nM
IC50 [2]: 109 nM
Ki [3]: < 1 nM
IC50 [4]: 30 nM
IC50 [5]: 36 nM

CN1CCN(CCCNC(=O)c2c(-c3ccccc3)c(-c3ccc(Cl)cc3)cn2CC[C@H](O)CO)CC1
IC50 [4]: > 10000 nM

Cc1c(C(=O)NCCCN2CCN(C)CC2)c(-c2cccc(N3CCN(c4ccc(NS(=O)(=O)c5ccc(N[C@H](CCN(C)C)CSc6ccccc6)c([N+](=O)[O-])c5)cc4)CC3)c2)c(-c2ccc(Cl)cc2)n1C
IC50 [1]: 2 nM
Ki [1]: < 0.6 nM
IC50 [2]: 258 nM
Ki [3]: 2.4 nM
IC50 [6]: > 10 µM
IC50 [4]: 72 nM
IC50 [5]: 110 nM

Cc1c(C(=O)NCCCN2CCN(C)CC2)c(-c2ccccc2)c(-c2ccc(Cl)cc2)n1C
IC50 [1]: 103000 nM
Ki [1]: 38000 nM
IC50 [2]: > 10000 nM
IC50 [3]: 291000 nM
Ki [3]: 88000 nM
IC50 [6]: > 100 µM
IC50 [4]: > 10000 nM
IC50 [5]: > 10000 nM

CSCC[C@H](NC(=O)[C@H](CCCN=C(N)N)NC(=O)[C@H](CCCN=C(N)N)NC(=O)[C@H](CC(C)C)NC(=O)[C@H](CCC(=O)O)NC(=O)[C@H](CCCN=C(N)N)NC(=O)CNC(=O)[C@H](Cc1ccc(O)cc1)NC(=O)[C@H](CCCN=C(N)N)NC(=O)[C@H](CCC(N)=O)NC(=O)[C@H](C)NC(=O)[C@H](C)NC(=O)[C@@H](N)Cc1c[nH]c2ccccc12)C(=O)N[C@@H](CO)C(=O)N[C@@H](CC(=O)O)C(=O)N[C@@H](CCC(=O)O)C(=O)N[C@@H](Cc1ccccc1)C(=O)N[C@H](C(=O)N[C@@H](CC(=O)O)C(=O)N[C@@H](CO)C(=O)N[C@@H](Cc1ccccc1)C(=O)N[C@@H](CCCCN)C(=O)O)C(C)C (H-WAAQRYGRELRRMSDEFVDSFK-OH)
IC50 [3]: 5 nM
Ki [3]: < 1 nM
IC50 [6]: 32 µM

Cc1cc(-c2cccc(N3CCN(c4ccc(NS(=O)(=O)c5ccc(N[C@H](CCN(C)C)CSc6ccccc6)c([N+](=O)[O-])c5)cc4)CC3)c2)c(-c2ccc(Cl)cc2)n1C
IC50 [3]: 11 nM
Ki [3]: 1.2 nM
IC50 [6]: > 10 µM
IC50 [5]: > 10000 nM

Cc1c(C(=O)O)c(-c2cccc(N3CCN(c4ccc(NS(=O)(=O)c5ccc(N[C@H](CCN(C)C)CSc6ccccc6)c([N+](=O)[O-])c5)cc4)CC3)c2)c(-c2ccc(Cl)cc2)n1C(C)C
Activity [7]: Toxic
Activity [8]: Active
Activity [9]: Active
IC50 [3]: 4.8 nM
Ki [3]: < 1 nM
Activity [10]: Dose-dependent effect
IC50 [6]: > 2 µM
Activity [11]: Active
Activity [12]: Dose-dependent effect
Activity [13]: Active
Activity [14]: Dose-dependent effect
Activity [15]: Active
Activity [16]: Dose-dependent effect
Activity [17]: Dose-dependent effect

CCn1c(C)c(C(=O)O)c(-c2cccc(N3CCN(c4ccc(NS(=O)(=O)c5ccc(N[C@H](CCN(C)C)CSc6ccccc6)c([N+](=O)[O-])c5)cc4)CC3)c2)c1-c1ccc(Cl)cc1
Activity [7]: Non-toxic
IC50 [1]: 2 nM
Ki [1]: < 0.6 nM
Activity [18]: Active
Activity [9]: Active
IC50 [2]: 17.7 nM
IC50 [3]: 6.6 nM
Ki [3]: < 1 nM
Activity [10]: Dose-dependent effect
TGI [19]: Active
Activity [20]: Active
IC50 [6]: > 2 µM
IC50 [4]: 4.5 nM
Activity [21]: Active
Activity [22]: Active
Activity [12]: Dose-dependent effect
IC50 [5]: 8.1 nM
Activity [13]: Active
Activity [14]: Dose-dependent effect
Activity [23]: Active
Activity [15]: Active
Activity [16]: Dose-dependent effect
Activity [17]: Dose-dependent effect
Activity [24]: 200 mm3
Activity [25]: < 10%

Cc1c(C(=O)O)c(-c2cccc(N3CCN(c4ccc(NS(=O)(=O)c5ccc(N[C@H](CCN(C)C)CSc6ccccc6)c([N+](=O)[O-])c5)cc4)CC3)c2)c(-c2ccc(Cl)cc2)n1C1CC1
IC50 [1]: 17.6 nM
Ki [1]: 4.3 nM
IC50 [2]: 154 nM
IC50 [3]: 7.7 nM
Ki [3]: < 1 nM
IC50 [6]: > 2 µM
IC50 [4]: 60 nM
IC50 [5]: 69 nM

Cc1c(C(=O)NCCCN2CCN(C)CC2)c(-c2cccc(N3CCN(c4ccc(C(=O)NS(=O)(=O)c5ccc(N[C@H](CCN(C)C)CSc6ccccc6)c([N+](=O)[O-])c5)cc4)CC3)c2)c(-c2ccc(Cl)cc2)n1C
Ki [1]: 7 nM
IC50 [2]: > 10000 nM
IC50 [6]: > 100 µM
IC50 [4]: > 10000 nM
IC50 [5]: > 10000 nM

Cc1c(C(=O)O)c(-c2cccc(N3CCN(c4ccc(NS(=O)(=O)c5ccc(N[C@H](CCN(C)C)CSc6ccccc6)c([N+](=O)[O-])c5)cc4)CC3)c2)c(-c2ccc(Cl)cc2)n1C
IC50 [1]: 1.3 nM
Ki [1]: < 0.6 nM
Ki [3]: < 1 nM
IC50 [6]: > 2 µM
Activity [12]: Dose-dependent effect
Activity [14]: Dose-dependent effect
Activity [17]: Dose-dependent effect

CN(C)CC[C@H](CSc1ccccc1)Nc1ccc(S(=O)(=O)NC(=O)c2ccc(N3CCN(Cc4ccccc4-c4ccc(Cl)cc4)CC3)cc2)cc1[N+](=O)[O-] [ABT 737]
IC50 [2]: 412 nM
IC50 [4]: 59 nM
Activity [12]: Dose-dependent effect
IC50 [5]: 37 nM
Activity [14]: Dose-dependent effect
Activity [17]: Dose-dependent effect

CC(C)C[C@H](NC(=O)[C@H](CCCCN)NC(=O)[C@H](CC(=O)O)NC(=O)CNC(=O)[C@H](Cc1ccccc1)NC(=O)[C@H](CCCNC(=N)N)NC(=O)[C@H](CCCNC(=N)N)NC(=O)[C@H](CC(C)C)NC(=O)[C@H](CCC(N)=O)NC(=O)[C@@H](NC(=O)[C@H](C)NC(=O)[C@H](CS)NC(=O)[C@H](CCC(=O)O)NC(=O)[C@@H](NC(=O)[C@H](CCC(=O)O)NC(=O)[C@H](CC(C)C)NC(=O)[C@@H](N)CCC(=O)O)C(C)C)[C@@H](C)O)C(=O)N[C@@H](CC(N)=O)C(=O)N[C@@H](Cc1ccccc1)C(=O)N[C@@H](CCCNC(=N)N)C(=O)N[C@@H](CCC(N)=O)C(=O)N[C@@H](CCCCN)C(=O)O (H-ELEVECATQLRRFGDKLNFRQK-OH)
IC50 [3]: 11000 nM
Ki [3]: 3400 nM
IC50 [6]: 0.037 µM
